Measurements as given in ChEMBL document CHEMBL1926650, “Bioactive lignans from the rhizomes of Acorus gramineus” (J Nat Prod, 2011).

What was measured:
SK-OV-3 = test: Cytotoxicity against human SKOV3 cells by sulforhodamine B assay; type: functional, cell-based
A549 = test: Cytotoxicity against human A549 cells by sulforhodamine B assay; type: functional, cell-based
SK-MEL-2 = test: Cytotoxicity against human SK-MEL-2 cells by sulforhodamine B assay; type: functional, cell-based
BV-2 = test: Anti-neuroinflammatory activity in mouse BV2 cells assessed as inhibition of LPS-induced NO production pretreated for 30 mins before LPS-stimulation measured after 24 hrs by Griess reaction; type: functional, cell-based
Method in brief: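 Murine BV-2 microglia activated with LPS; NO output was estimated from nitrite, its soluble oxidation product, measured in the culture medium with the Griess reaction. The value is the IC50 for lowering that nitrite.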

[1] = Cytotoxicity against LPS-stimulated mouse BV2 cells assessed as cell viability after 24 hrs by MTT assay relative to control; type: cell-based, BV-2; details: read-out: Activity
HUVEC [2] = test: Cytotoxicity against HUVEC by sulforhodamine B assay; type: cell-based; details: Homo sapiens
HUVEC [3] = test: Selectivity index, ratio of IC50 for HUVEC to IC50 for human SKMEL2 cells

Compound	IC50 (SK-OV-3) [µM]	IC50 (A549) [µM]	IC50 (SK-MEL-2) [µM]	IC50 (BV-2) [µM]	viability at 24 h [1] [%]	IC50 (HUVEC [2]) [µM]	Ratio IC50 (HUVEC [3])
COc1cc([C@@H](O)[C@@H](CO)Oc2ccc(CCCO)cc2OC)ccc1O	> 10	> 10	> 10	52	97.5	–	–
COc1cc([C@H](O)[C@H](CO)Oc2ccc(CCCO)cc2OC)ccc1O	> 10	> 10	> 10	53	96.7	–	–
COc1ccc([C@H]2O[C@H](c3cc(OC)c(OC)c(OC)c3)[C@@H](C)[C@@H]2C)cc1OC	> 10	> 10	> 10	125	87.3	–	–
C/C=C/c1cc(OC)c(O[C@H](C)[C@H](O)c2cc(OC)c(OC)c(OC)c2)c(OC)c1	> 10	> 10	> 10	> 200	101	–	–
C/C=C/c1cc(OC)c(O[C@H](C)[C@H](O)c2ccc(OC)c(OC)c2)c(OC)c1	> 10	> 10	> 10	176	102	–	–
COc1cc([C@@H]2c3cc4c(cc3[C@@H](O[C@@H]3O[C@@H]5CO[C@@H](C)O[C@H]5[C@H](O)[C@H]3O)[C@H]3COC(=O)[C@H]23)OCO4)cc(OC)c1O [ETOPOSIDE]	1.31	0.44	0.41	–	–	1.86	–
COc1ccc([C@H]2O[C@H](c3ccc(OC)c(OC)c3)[C@@H](C)[C@H]2C)cc1OC [GANSCHISANDRINE]	> 10	> 10	> 10	76	104	–	–
COc1ccc([C@H]2O[C@H](c3cc(OC)c(OC)c(OC)c3)[C@@H](C)[C@H]2C)cc1OC [LIGRAMINOL A]	9.44	6.92	4.53	21.5	88.6	27.2	6
COc1cc([C@@H]2O[C@@H](c3cc(OC)c(O)c(OC)c3)[C@H](CO[C@@H]3O[C@H](CO)[C@@H](O)[C@H](O)[C@H]3O)[C@H]2CO)cc(OC)c1O [LIGRAMINOL B]	> 10	> 10	> 10	23	84.4	–	–
C/C=C\c1ccc(O[C@H](C)[C@H](OC(C)=O)c2ccc(OC)c(OC)c2)c(OC)c1 [LIGRAMINOL C]	> 10	9.54	> 10	16.2	90.5	25.9	–
COc1ccc(C[C@@H](CO)Oc2ccc(CCCO)cc2OC)cc1OC [LIGRAMINOL D]	> 10	8.28	> 10	18.4	98.4	22.6	–
COc1cc(C[C@H](CO)Oc2ccc(CCCO)cc2OC)ccc1O [LIGRAMINOL E]	> 10	> 10	> 10	> 200	97.1	–	–
CNC(=N)NCCC[C@H](N)C(=O)O [TILARGININE]	–	–	–	15.4	98.7	–	–
COc1ccc([C@H]2O[C@@H](c3ccc(OC)c(OC)c3)[C@H](C)[C@H]2C)cc1OC [VERAGUENSIN]	> 10	> 10	> 10	48.4	104	–	–
